Test results taken from paper PMC12502093 (RSC Advances, 2025).
In brackets after ≈: the same amount, converted by molar mass.

Legend:
[1] = system: C. albicans ATCC 10231; experiment: Minimum inhibitory concentration, C. albicans; format: cell-based; details: Candida albicans, ATCC10231, read-out: MIC (mg mL^−1)
Summary of the method: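 MIC was determined by a previously reported method for compounds selected from the well-diffusion screen and is expressed in mg mL−1. […] For C. albicans, 100 μL of negative cells went onto potato dextrose agar at 25 °C/72 h.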

[2] = system: C. albicans ATCC 10231; experiment: Agar well diffusion test; format: cell-based; details: AWDT
[3] = system: c-MYC; experiment: qRT-PCR gene expression in MCF7 cells: c-MYC; format: cell-based, human; details: compound at IC50, 48 h, relative to β-Actin, vs control
Summary of the method: (§1)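 MCF7 cells (3 × 10^4 per well) were treated 48 h with test compound. Total RNA was column-extracted and reverse-transcribed to first-strand cDNA. SYBR Green qPCR ran 95 °C 10 min, then 40 cycles of 95 °C 15 s, 60 °C 30 s, 72 °C 30 s. Expression was normalised to β-Actin by 2−ΔΔCT relative to untreated control. Data are mean ± SEM; Student's t-test, P < 0.05.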

[4] = system: Cyclin D1; experiment: qRT-PCR gene expression in MCF7 cells: Cyclin D1; format: cell-based, human; details: compound at IC50, 48 h, relative to β-Actin, vs control
Summary of the method: as §1

[5] = system: MCF7 cells; experiment: Neutral red uptake cytotoxicity assay, MCF7; format: cell-based, human
Summary of the method: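 Neutral red uptake. Log-phase cells were grown in DMEM with 10% FBS at 37 °C, 5% CO2, at 10^4 cells/well. They were exposed 48 h to 12.5, 25, 50 and 100 μM test compound (DMSO final <0.2%), then given neutral red medium for 2 h and washed with DPBS. Dye was extracted with 1% acetic acid/50% ethanol and read at 450/630 nm. IC50 came from log concentration versus intensity, three runs averaged. SI = MDCK IC50 / MCF7 IC50.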

[6] = system: S. aureus ATCC 25923; experiment: Agar well diffusion test; format: cell-based; details: AWDT
Summary of the method: (§2)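 Agar well diffusion. Test compounds were placed in wells on agar inoculated with the reference strain or isolate. After incubation, inhibition zone diameters were measured in mm with a caliper. Runs were in triplicate and the zone averaged. Scale: 0 = no inhibition; 0–6 mm (−); 7–11 mm (+); 12–14 mm (++); 15–17 mm (+++).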

[7] = biological target: STAT3 (Homo sapiens, UniProt P40763); experiment: STAT3 tyrosine phosphorylation inhibition; format: biochemical
[8] = system: BAX; experiment: qRT-PCR gene expression in MCF7 cells: BAX; format: cell-based, human; details: compound at IC50, 48 h, relative to β-Actin, vs control
Summary of the method: as §1

[9] = biological target: T1, S. aureus DNA gyrase (Staphylococcus aureus, UniProt P0A0K8); experiment: S. aureus DNA gyrase supercoiling assay; format: biochemical
[10] = system: STAT3; experiment: qRT-PCR gene expression in MCF7 cells: STAT3; format: cell-based, human; details: compound at IC50, 48 h, relative to β-Actin, vs control
Summary of the method: as §1

[11] = system: A. flavus isolate; experiment: Agar well diffusion test; format: cell-based; details: AWDT
Summary of the method: as §2

[12] = system: E. coli O157 ATCC 700728; experiment: Agar well diffusion test; format: cell-based; details: AWDT
Summary of the method: as §2

[13] = biological target: T1, S. aureus DNA gyrase; experiment: S. aureus DNA gyrase ATPase assay; format: biochemical
[14] = system: IL6; experiment: qRT-PCR gene expression in MCF7 cells: IL6; format: cell-based, human; details: compound at IC50, 48 h, relative to β-Actin, vs control
Summary of the method: as §1

[15] = biological target: T2, S. aureus topoisomerase IV (Staphylococcus aureus, UniProt P0C1S7); experiment: S. aureus topoisomerase IV ATPase assay; format: biochemical
[16] = biological target: T2, S. aureus topoisomerase IV; experiment: S. aureus topoisomerase IV decatenation assay; format: biochemical

T2 sequence (P0C1S7 whole entry): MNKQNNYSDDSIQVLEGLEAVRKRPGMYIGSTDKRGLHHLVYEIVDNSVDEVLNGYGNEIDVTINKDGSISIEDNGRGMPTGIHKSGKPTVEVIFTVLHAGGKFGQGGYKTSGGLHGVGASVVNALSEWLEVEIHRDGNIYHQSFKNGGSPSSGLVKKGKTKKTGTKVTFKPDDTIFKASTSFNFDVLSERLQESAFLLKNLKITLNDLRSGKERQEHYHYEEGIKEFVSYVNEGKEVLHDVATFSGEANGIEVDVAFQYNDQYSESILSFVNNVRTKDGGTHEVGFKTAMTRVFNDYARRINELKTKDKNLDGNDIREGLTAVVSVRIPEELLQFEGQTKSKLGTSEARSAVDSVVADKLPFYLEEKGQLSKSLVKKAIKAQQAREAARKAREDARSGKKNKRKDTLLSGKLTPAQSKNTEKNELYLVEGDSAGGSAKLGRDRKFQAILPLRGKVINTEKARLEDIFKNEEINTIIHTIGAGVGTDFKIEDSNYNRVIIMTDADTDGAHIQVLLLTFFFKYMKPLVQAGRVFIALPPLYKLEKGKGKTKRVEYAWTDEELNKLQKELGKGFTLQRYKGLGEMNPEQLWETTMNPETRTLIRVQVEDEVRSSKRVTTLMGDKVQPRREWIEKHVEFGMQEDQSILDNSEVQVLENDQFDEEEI
T2 sequence (P0C1U9 whole entry partner): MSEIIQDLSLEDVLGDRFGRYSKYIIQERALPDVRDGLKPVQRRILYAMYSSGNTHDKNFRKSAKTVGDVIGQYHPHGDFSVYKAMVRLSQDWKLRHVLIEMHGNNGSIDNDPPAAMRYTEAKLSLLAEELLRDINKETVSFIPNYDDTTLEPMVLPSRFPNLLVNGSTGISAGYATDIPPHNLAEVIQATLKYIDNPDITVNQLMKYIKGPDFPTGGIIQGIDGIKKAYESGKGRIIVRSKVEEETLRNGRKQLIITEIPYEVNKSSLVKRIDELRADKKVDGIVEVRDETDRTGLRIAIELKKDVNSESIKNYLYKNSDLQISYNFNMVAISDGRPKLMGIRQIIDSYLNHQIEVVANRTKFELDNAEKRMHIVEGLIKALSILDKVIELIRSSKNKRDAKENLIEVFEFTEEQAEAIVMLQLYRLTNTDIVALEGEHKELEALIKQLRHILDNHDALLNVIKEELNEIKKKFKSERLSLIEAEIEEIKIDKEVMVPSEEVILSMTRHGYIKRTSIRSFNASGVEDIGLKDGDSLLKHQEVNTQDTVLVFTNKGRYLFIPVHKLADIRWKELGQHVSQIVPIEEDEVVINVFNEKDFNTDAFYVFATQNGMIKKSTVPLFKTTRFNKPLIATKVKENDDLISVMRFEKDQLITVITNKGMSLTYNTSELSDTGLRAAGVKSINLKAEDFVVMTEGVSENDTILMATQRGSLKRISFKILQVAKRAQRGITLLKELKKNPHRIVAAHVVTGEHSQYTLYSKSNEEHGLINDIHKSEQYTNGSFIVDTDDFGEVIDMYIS
Chain of STAT3 (Homo sapiens, UniProt P40763) (P40763 whole entry): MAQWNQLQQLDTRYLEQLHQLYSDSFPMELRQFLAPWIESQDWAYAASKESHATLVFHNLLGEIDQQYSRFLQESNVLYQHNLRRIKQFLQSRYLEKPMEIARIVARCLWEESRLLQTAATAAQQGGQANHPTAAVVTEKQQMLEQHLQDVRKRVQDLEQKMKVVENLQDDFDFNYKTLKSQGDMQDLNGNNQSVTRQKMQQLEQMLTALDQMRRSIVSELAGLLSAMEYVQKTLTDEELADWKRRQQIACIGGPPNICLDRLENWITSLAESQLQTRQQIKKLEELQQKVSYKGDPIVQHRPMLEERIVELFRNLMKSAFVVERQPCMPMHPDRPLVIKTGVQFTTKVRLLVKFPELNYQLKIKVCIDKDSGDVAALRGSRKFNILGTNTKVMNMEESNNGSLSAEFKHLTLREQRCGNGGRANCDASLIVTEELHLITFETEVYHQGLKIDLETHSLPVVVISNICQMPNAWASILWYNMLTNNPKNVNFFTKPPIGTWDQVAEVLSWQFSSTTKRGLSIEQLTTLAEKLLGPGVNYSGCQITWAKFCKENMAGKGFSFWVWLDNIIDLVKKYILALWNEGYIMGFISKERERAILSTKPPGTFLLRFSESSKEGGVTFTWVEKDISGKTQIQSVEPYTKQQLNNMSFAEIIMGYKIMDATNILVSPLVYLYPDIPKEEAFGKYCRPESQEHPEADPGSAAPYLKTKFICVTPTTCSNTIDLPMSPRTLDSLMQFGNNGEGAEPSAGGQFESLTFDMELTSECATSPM
T1 sequence (P0A0K8 whole entry): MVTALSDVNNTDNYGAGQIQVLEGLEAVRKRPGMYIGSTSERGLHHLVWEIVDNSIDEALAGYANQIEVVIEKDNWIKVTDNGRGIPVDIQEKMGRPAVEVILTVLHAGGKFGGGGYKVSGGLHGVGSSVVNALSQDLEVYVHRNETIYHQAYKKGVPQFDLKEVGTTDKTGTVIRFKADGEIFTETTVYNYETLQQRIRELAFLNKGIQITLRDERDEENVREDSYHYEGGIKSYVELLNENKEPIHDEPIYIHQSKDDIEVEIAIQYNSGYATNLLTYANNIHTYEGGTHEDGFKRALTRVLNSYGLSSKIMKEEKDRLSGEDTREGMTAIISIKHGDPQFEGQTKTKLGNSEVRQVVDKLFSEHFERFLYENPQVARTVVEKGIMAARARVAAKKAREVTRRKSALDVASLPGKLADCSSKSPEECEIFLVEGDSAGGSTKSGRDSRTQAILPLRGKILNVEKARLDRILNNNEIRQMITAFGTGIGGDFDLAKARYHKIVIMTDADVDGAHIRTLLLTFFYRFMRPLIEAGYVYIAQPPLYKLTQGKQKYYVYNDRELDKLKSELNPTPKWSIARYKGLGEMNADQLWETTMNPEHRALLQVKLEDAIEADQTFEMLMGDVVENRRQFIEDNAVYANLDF
T1 sequence (P20831 whole entry partner): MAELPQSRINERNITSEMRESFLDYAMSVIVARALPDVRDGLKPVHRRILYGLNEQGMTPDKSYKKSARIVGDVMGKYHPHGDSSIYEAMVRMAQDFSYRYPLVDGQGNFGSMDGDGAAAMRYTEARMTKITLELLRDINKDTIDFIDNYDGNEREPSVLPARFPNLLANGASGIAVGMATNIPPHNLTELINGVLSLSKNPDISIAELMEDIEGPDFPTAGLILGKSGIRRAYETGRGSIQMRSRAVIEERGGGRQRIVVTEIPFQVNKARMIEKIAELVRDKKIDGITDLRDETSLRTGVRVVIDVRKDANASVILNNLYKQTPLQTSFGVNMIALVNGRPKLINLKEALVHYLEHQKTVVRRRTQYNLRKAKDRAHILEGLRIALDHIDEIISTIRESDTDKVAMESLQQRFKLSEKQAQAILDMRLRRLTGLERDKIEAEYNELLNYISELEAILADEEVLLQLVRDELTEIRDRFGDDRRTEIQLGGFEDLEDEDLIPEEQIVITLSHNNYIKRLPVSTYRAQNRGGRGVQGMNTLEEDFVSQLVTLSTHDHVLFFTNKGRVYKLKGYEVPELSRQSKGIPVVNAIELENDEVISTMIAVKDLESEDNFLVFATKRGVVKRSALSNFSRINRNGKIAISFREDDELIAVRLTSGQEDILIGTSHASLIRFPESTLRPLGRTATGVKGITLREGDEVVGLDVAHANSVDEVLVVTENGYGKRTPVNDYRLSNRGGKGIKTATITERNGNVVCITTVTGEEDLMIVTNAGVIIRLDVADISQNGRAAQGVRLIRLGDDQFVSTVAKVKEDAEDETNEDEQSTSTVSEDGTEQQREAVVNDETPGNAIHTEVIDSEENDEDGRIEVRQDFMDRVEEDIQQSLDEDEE

For `CC(=O)c1ccc2cc(S(=O)(=O)Nc3ccc(Br)cc3)ccc2c1` [Compound 5e, 6-Acetyl-N-(4-bromophenyl)naphthalene-2-sulfonamide], the MIC [1] was 20 mg/mL (≈ 49.5 mM), the “Zone of inhibition, inhibition scale” value ([2]; C. albicans ATCC 10231) was “+++ (15–17 mm (+++))” and the Zone of inhibition ([2]; C. albicans ATCC 10231, average of triplicate) was 15 mm. For the same molecule, the “c-MYC gene expression level” value [3] was “significant reduction”, the “Cyclin D1 gene expression level” value [4] was “significant reduction” and the IC50 ([5]; Homo sapiens, MCF7, 48 h, read-out: IC50 (μM) MCF7) was 43.1 µM. For the same molecule, the “(SI) MCF7, selectivity index” value ([5]; SI = IC50 MDCK cell/IC50 MCF7 cell) was 2.22, the “Zone of inhibition, inhibition scale” value ([6]; S. aureus ATCC 25923) was “+++ (15–17 mm (+++))” and the Zone of inhibition ([6]; S. aureus ATCC 25923, average of triplicate) was 16 mm. For the same molecule, the IC50 ([7]; STAT3 phosphorylation IC50 (μM) (mean ± SD), ELISA, eight dilutions 100-0.03 μM) was 3.01 ± 0.06 µM, the “Potency as STAT3 inhibitor relative to lead compound I” value ([7]; higher potency than compound I) was “approximately 2 fold” and the “BAX gene expression level” value [8] was “significantly increased”. For the same molecule, the IC50 [9] was 21.8 µM, the “STAT3 gene expression level” value [10] was “significant reduction” and the “Zone of inhibition, inhibition scale” value [11] was “+ (7–11 mm (+))”. For the same molecule, the Zone of inhibition ([11]; average of triplicate) was 11 mm, the “Zone of inhibition, inhibition scale” value ([12]; E. coli O157 ATCC 700728) was “++ (12–14 mm (++))” and the Zone of inhibition ([12]; E. coli O157 ATCC 700728, average of triplicate) was 12 mm. The IC50 [13] was 3.04 µM, the “IL6 gene expression level” value [14] was “significant reduction” and the IC50 [15] was 5.96 µM. For the same molecule, the “Activity relative to ciprofloxacin, topoisomerase IV ATPase assay” value ([15]; S. aureus, less than ciprofloxacin) was “more than 3 fold” and the IC50 [16] was 18.9 µM.
